Assay results as given in ChEMBL document CHEMBL5257027 (Eur J Med Chem, 2016).
pIC50: −log10 of the molar value.

Columns and labels:
K562 [1] = assay: Antiproliferative activity against human K562 cells assessed as reduction in cell growth; type: functional
Procedure, shortened: (§1)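 NCI five-dose testing across the 58-line panel gives GI50, TGI and LC50 for each line. Subpanel lines report mean GI50 for each of the nine cancer types.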

HCC 2998 = assay: Antiproliferative activity against human HCC 2998 cells assessed as inhibition of cell growth at 10 uM; type: functional
Procedure, shortened: (§2)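 NCI 58-cell-line screen covering leukemia, NSCLC, colon, CNS, melanoma, ovarian, renal, prostate and breast lines. Compounds given once at […] (micromolar per the line). Percent inhibition taken as 100 minus growth percent. Panel line reports the mean over all 58 lines.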

[2] = Antiproliferative activity against human Panel NCI-58 (58 Carcinoma cell lines) assessed as reduction in mean cell growth at 10 uM; type: functional; design: scale not given: the % may be the effect or the level left; procedure, shortened: as §2
[3] = target: Serine/threonine-protein kinase B-raf (Homo sapiens, UniProt P15056, V600E); assay: Inhibition of B-RAF V600E mutant (unknown origin) using […] as substrate incubated for 40 mins in presence of [gamma33P]ATP by scintillation counting based hotspot kinase assay
Serine/threonine-protein kinase B-raf, sequence (P15056 2-766 V600E limits assumed): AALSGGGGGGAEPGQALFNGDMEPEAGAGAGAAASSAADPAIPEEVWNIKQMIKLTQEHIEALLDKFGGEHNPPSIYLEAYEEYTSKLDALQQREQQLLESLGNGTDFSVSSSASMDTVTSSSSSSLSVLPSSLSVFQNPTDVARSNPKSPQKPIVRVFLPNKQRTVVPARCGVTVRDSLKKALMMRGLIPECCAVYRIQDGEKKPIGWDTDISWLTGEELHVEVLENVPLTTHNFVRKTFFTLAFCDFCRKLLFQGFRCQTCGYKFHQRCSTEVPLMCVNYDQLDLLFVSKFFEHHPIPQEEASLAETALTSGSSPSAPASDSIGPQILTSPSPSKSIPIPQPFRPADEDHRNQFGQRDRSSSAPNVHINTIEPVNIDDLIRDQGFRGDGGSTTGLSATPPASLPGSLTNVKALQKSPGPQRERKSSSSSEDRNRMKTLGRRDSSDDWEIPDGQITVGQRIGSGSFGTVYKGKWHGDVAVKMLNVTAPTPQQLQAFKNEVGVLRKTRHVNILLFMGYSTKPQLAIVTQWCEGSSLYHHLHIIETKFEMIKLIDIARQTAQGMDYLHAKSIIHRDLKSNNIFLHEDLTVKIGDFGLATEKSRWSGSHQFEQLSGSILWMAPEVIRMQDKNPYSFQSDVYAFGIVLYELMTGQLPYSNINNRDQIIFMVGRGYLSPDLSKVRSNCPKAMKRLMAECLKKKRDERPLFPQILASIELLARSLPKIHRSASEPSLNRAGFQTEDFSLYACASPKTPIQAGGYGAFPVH

MDA-MB-468 [4] = assay: Antiproliferative activity against human MDA-MB-468 cells assessed as total growth inhibition; type: functional; procedure, shortened: as §1
[5] = target: Serine/threonine-protein kinase B-raf (Homo sapiens) (UniProt P15056); assay: Inhibition of B-RAF (unknown origin) at 10 uM using […] as substrate incubated for 40 mins in presence of [gamma33P]ATP by scintillation counting based hotspot kinase assay relative to control
Serine/threonine-protein kinase B-raf (Homo sapiens), sequence (P15056 whole entry): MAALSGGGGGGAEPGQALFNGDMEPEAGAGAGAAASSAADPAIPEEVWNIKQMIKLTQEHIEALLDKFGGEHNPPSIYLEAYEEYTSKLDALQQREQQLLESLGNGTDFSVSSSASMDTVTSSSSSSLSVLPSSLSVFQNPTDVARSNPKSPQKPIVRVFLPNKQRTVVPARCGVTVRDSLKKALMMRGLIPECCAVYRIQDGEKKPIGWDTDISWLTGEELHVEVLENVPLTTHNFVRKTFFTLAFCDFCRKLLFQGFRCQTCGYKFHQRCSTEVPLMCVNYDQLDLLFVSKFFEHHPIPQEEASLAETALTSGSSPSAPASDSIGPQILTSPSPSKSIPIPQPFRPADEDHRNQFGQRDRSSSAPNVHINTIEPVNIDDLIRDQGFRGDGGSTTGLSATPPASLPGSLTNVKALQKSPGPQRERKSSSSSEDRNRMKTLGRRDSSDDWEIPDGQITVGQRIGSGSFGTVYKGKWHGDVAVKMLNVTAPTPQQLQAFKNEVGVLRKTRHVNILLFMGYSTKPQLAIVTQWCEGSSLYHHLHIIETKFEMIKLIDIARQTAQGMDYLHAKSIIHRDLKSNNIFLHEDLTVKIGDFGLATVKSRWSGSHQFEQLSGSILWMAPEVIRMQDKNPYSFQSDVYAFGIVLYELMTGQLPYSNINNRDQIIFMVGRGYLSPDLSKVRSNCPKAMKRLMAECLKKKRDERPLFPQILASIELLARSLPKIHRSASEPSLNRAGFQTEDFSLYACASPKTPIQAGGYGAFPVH

PC-3 [6] = assay: Antiproliferative activity against human PC-3 cells assessed as reduction in cell growth; type: functional; procedure, shortened: as §1
COLO 205 [7] = assay: Cytotoxicity against human COLO 205 cells; type: functional
Procedure, shortened: (§3)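 Run in the US NCI 58-cell-line screen covering nine cancer types (leukemia, NSCLC, colon, CNS, melanoma, ovarian, renal, prostate, breast). Five-dose mode gave GI50, TGI and LC50 values for each cell line. In the single-dose pre-screen, % inhibition was taken as 100 minus growth percentage.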

[8] = Antiproliferative activity against human Panel non-small cell lung cancer (8 Carcinoma cell lines) assessed as reduction in mean cell growth; type: functional; settings: Non-small cell lung cancer cell line; procedure, shortened: as §1
SK-MEL-5 [9] = assay: Antiproliferative activity against human SK-MEL-5 cells assessed as total growth inhibition; type: functional; procedure, shortened: as §1
NCI/ADR-RES [10] = assay: Antiproliferative activity against human NCI/ADR-RES cells assessed as reduction in cell growth; type: functional; procedure, shortened: as §1
[11] = tested on: Panel breast (Carcinoma cell lines); assay: Antiproliferative activity against human Panel breast (6 Carcinoma cell lines) assessed as reduction in mean cell growth; type: functional; procedure, shortened: as §1
LOX IMVI = assay: Antiproliferative activity against human LOX IMVI cells assessed as inhibition of cell growth at 10 uM; type: functional; procedure, shortened: as §2
RXF 393 [12] = assay: Antiproliferative activity against human RXF 393 cells assessed as reduction in cell growth; type: functional; procedure, shortened: as §1
HCT-15 [13] = assay: Cytotoxicity against human HCT-15 cells; type: functional; settings: read-out: LC50 (the source's name); procedure, shortened: as §3
HOP-92 [14] = assay: Antiproliferative activity against human HOP-92 cells assessed as total growth inhibition; type: functional; procedure, shortened: as §1
Homo sapiens = species on record: Homo sapiens; assay: Inhibition of ABL […] mutant (unknown origin) at 10 uM using […] as substrate incubated for 40 mins in presence of [gamma33P]ATP by scintillation counting based hotspot kinase assay relative to control
PC-3 [15] = assay: Cytotoxicity against human PC-3 cells; type: functional; procedure, shortened: as §3
[16] = tested on: Panel colon (Carcinoma cell lines); assay: Antiproliferative activity against human Panel colon (7 Carcinoma cell lines) assessed as reduction in mean cell growth; type: functional; procedure, shortened: as §1
MDA-MB-468 [17] = assay: Cytotoxicity against human MDA-MB-468 cells; type: functional; settings: read-out: LC50 (the source's name); procedure, shortened: as §3
[18] = tested on: Panel melanoma (Carcinoma cell lines); assay: Antiproliferative activity against human Panel melanoma (9 Carcinoma cell lines) assessed as reduction in mean cell growth; type: functional; procedure, shortened: as §1
SNB-75 [19] = assay: Antiproliferative activity against human SNB-75 cells assessed as reduction in cell growth; type: functional; procedure, shortened: as §1
SNB-75 [20] = assay: Antiproliferative activity against human SNB-75 cells assessed as total growth inhibition; type: functional; procedure, shortened: as §1
[21] = tested on: Panel leukemia (Carcinoma cell lines); assay: Antiproliferative activity against human Panel leukemia (5 Carcinoma cell lines) assessed as reduction in mean cell growth; type: functional; procedure, shortened: as §1
NCI/ADR-RES [22] = assay: Antiproliferative activity against human NCI/ADR-RES cells assessed as total growth inhibition; type: functional; procedure, shortened: as §1
COLO 205 [23] = assay: Antiproliferative activity against human COLO 205 cells assessed as total growth inhibition; type: functional; procedure, shortened: as §1
COLO 205 [24] = assay: Antiproliferative activity against human COLO 205 cells assessed as inhibition of cell growth at 10 uM; type: functional; procedure, shortened: as §2
[25] = target: Epidermal growth factor receptor (Homo sapiens) (UniProt P00533); assay: Inhibition of EGFR (unknown origin) at 10 uM using […] as substrate incubated for 40 mins in presence of [gamma33P]ATP by scintillation counting based hotspot kinase assay relative to control
Epidermal growth factor receptor (Homo sapiens), sequence (P00533 whole entry): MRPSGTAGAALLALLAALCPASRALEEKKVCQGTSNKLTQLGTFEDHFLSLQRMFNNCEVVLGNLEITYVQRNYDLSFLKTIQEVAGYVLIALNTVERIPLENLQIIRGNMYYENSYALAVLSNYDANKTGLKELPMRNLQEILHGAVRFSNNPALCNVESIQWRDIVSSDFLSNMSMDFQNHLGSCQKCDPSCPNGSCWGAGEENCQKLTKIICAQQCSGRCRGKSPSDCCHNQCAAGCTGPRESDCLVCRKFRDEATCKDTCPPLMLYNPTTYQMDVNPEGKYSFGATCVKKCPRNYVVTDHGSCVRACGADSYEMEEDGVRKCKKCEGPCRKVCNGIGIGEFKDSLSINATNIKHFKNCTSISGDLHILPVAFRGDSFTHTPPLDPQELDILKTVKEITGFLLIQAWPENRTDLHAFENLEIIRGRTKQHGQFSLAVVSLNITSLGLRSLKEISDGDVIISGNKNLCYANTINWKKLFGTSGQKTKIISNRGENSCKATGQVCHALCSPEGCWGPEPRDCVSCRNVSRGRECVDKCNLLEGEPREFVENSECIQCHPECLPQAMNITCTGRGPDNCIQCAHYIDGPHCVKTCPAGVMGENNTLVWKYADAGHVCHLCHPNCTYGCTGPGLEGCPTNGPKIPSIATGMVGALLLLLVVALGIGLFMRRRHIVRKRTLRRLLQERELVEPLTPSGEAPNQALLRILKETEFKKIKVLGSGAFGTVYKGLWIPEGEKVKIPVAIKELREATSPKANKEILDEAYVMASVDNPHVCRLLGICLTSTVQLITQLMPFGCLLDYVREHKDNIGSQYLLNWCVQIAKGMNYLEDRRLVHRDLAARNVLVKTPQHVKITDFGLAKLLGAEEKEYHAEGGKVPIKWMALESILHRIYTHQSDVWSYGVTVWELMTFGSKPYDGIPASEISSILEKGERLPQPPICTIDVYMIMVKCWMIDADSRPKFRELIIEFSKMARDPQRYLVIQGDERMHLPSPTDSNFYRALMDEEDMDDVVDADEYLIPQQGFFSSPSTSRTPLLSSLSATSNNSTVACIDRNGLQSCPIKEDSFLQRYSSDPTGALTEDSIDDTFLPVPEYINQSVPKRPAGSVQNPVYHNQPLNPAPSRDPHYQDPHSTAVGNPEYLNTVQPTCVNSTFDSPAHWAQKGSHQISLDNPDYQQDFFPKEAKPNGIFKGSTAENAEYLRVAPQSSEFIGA

[26] = tested on: Serine/threonine-protein kinase B-raf (Homo sapiens), P15056 [V600E]; assay: Inhibition of B-RAF V600E mutant (unknown origin) at 10 uM using […] as substrate incubated for 40 mins in presence of [gamma33P]ATP by scintillation counting based hotspot kinase assay relative to control
Serine/threonine-protein kinase B-raf (Homo sapiens), P15056 [V600E], sequence (P15056 whole entry V600E): as the sequence (P15056 whole entry) above, with V600E counted along it

[27] = tested on: Panel renal (Carcinoma cell lines); assay: Antiproliferative activity against human Panel renal (8 Carcinoma cell lines) assessed as reduction in mean cell growth; type: functional; procedure, shortened: as §1
NCI/ADR-RES [28] = assay: Cytotoxicity against human NCI/ADR-RES cells; type: functional; procedure, shortened: as §3
RXF 393 [29] = assay: Cytotoxicity against human RXF 393 cells; type: functional; procedure, shortened: as §3
[30] = target: T1, RAF proto-oncogene serine/threonine-protein kinase (Homo sapiens, UniProt P04049); assay: Inhibition of RAF1 (unknown origin) using […] as substrate incubated for 40 mins in presence of [gamma33P]ATP by scintillation counting based hotspot kinase assay
T1 sequence (P04049 whole entry): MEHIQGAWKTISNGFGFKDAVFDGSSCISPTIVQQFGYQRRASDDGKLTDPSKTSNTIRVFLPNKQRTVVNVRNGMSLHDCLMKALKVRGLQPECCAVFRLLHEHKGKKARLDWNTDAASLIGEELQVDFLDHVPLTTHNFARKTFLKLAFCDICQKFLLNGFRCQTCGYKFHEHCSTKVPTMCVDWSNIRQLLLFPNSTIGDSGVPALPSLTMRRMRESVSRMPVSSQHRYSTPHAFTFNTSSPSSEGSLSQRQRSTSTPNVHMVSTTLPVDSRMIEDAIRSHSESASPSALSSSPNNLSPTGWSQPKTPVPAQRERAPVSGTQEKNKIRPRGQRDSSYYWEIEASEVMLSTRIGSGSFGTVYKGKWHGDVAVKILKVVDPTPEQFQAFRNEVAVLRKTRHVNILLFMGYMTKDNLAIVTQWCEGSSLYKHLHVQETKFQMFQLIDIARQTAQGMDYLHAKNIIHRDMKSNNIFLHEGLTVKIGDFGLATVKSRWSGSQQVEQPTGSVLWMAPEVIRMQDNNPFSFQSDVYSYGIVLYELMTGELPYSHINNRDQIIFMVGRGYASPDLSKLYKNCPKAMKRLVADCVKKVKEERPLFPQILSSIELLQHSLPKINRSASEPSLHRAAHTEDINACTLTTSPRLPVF
Procedure, shortened: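 IC50 from a radiometric assay. Kinase (5–10 mU) is incubated in 25 mM Tris pH 7.5 with 0.02 mM EGTA, 0.66 mg/mL myelin basic protein as substrate, 10 mM magnesium acetate and [γ33P]ATP. Mg-ATP starts the reaction, which runs 40 min at room temperature. It is stopped with 3% phosphoric acid, captured on filtermat, washed and counted by scintillation.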

K562 [31] = assay: Cytotoxicity against human k562 cells; type: functional; settings: read-out: LC50 (the source's name); procedure, shortened: as §3
SNB-75 [32] = assay: Cytotoxicity against human SNB-75 cells; type: functional; settings: read-out: LC50 (the source's name); procedure, shortened: as §3
SK-MEL-5 [33] = assay: Antiproliferative activity against human SK-MEL-5 cells assessed as reduction in cell growth; type: functional; procedure, shortened: as §1
HOP-92 [34] = assay: Cytotoxicity against human HOP-92 cells; type: functional; procedure, shortened: as §3
SK-MEL-5 [35] = assay: Cytotoxicity against human SK-MEL-5 cells; type: functional; procedure, shortened: as §3
[36] = target: T1, RAF proto-oncogene serine/threonine-protein kinase; assay: Inhibition of RAF1 (unknown origin) at 10 uM using […] as substrate incubated for 40 mins in presence of [gamma33P]ATP by scintillation counting based hotspot kinase assay relative to control
HCT-15 [37] = assay: Antiproliferative activity against human HCT-15 cells assessed as reduction in cell growth; type: functional; procedure, shortened: as §1
[38] = target: Mitogen-activated protein kinase 14 (Homo sapiens) (UniProt Q16539); assay: Inhibition of MAPK14 (p38 alpha) (unknown origin) at 10 uM using […] as substrate incubated for 40 mins in presence of [gamma33P]ATP by scintillation counting based hotspot kinase assay relative to control
Mitogen-activated protein kinase 14 (Homo sapiens), sequence (Q16539 whole entry): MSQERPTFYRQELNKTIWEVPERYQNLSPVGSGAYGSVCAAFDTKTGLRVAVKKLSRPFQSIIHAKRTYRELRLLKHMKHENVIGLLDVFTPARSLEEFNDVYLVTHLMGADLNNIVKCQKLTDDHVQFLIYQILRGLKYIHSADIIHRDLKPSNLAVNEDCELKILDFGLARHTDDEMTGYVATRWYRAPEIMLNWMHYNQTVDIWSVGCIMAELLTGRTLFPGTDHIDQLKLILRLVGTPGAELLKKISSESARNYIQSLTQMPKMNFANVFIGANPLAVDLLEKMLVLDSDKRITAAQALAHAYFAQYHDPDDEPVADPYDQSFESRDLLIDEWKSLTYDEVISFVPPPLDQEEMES

HCT-15 [39] = assay: Antiproliferative activity against human HCT-15 cells assessed as total growth inhibition; type: functional; procedure, shortened: as §1
[40] = tested on: Panel ovarian (Carcinoma cell lines); assay: Antiproliferative activity against human Panel ovarian (7 Carcinoma cell lines) assessed as reduction in mean cell growth; type: functional; procedure, shortened: as §1
L132 = assay: Cytotoxicity against human L132 cells assessed as reduction in cell growth at 31.3 to 100 uM relative to control; type: toxicity, cell-based; design: scale not given: the % may be the effect or the level left; settings: l132, 100 µM, dose 31.3-100 µM
[41] = target: Tyrosine-protein kinase ABL1 (Homo sapiens) (UniProt P00519); assay: Inhibition of ABL (unknown origin) at 10 uM using […] as substrate incubated for 40 mins in presence of [gamma33P]ATP by scintillation counting based hotspot kinase assay relative to control
Tyrosine-protein kinase ABL1 (Homo sapiens), sequence (P00519 whole entry): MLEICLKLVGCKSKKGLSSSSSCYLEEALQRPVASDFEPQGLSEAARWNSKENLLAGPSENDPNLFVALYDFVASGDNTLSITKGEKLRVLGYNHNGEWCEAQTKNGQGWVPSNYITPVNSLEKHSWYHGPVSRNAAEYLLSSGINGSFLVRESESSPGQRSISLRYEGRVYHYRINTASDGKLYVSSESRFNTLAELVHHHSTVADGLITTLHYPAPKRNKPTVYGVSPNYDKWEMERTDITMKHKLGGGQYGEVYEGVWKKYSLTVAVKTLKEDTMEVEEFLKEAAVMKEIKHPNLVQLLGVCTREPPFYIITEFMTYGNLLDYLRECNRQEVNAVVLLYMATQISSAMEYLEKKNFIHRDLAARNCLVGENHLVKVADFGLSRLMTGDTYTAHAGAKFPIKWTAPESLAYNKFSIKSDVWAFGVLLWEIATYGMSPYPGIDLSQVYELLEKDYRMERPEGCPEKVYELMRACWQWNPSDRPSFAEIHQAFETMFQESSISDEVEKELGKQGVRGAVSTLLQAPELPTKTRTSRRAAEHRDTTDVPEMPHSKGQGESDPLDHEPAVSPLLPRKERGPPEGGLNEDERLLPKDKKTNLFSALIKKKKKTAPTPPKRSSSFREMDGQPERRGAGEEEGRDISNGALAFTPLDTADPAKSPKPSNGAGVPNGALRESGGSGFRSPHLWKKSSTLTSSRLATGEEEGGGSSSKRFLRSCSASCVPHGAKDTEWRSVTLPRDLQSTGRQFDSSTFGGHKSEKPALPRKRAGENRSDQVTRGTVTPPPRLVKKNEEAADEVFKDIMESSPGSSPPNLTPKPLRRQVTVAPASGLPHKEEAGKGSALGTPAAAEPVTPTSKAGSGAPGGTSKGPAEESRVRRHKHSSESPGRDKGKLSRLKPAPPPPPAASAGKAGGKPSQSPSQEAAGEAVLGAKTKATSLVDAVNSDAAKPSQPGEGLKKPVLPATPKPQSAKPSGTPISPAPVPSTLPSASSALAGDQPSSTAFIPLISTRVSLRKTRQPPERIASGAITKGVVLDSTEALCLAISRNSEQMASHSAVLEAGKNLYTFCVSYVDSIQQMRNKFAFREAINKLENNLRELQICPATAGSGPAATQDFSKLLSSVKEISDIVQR

COLO 205 [42] = assay: Antiproliferative activity against human COLO 205 cells assessed as reduction in cell growth; type: functional; procedure, shortened: as §1
MDA-MB-468 [43] = assay: Antiproliferative activity against human MDA-MB-468 cells assessed as reduction in cell growth; type: functional; procedure, shortened: as §1
K562 [44] = assay: Antiproliferative activity against human K562 cells assessed as total growth inhibition; type: functional; procedure, shortened: as §1
PC-3 [45] = assay: Antiproliferative activity against human PC-3 cells assessed as total growth inhibition; type: functional; procedure, shortened: as §1
[46] = tested on: Panel prostate (Carcinoma cell lines); assay: Antiproliferative activity against human Panel prostate (2 Carcinoma cell lines) assessed as reduction in mean cell growth; type: functional; procedure, shortened: as §1
RXF 393 [47] = assay: Antiproliferative activity against human RXF 393 cells assessed as total growth inhibition; type: functional; procedure, shortened: as §1
HOP-92 [48] = assay: Antiproliferative activity against human HOP-92 cells assessed as reduction in cell growth; type: functional; procedure, shortened: as §1
[49] = tested on: Panel CNS (Carcinoma cell lines); assay: Antiproliferative activity against human Panel CNS (6 Carcinoma cell lines) assessed as reduction in mean cell growth; type: functional; procedure, shortened: as §1

Compound COc1cccc(-c2nn(-c3ccccc3)cc2-c2ccnc(NCCCNC(=O)Nc3ccc(Cl)c(Cl)c3)c2)c1 has a GI50 (K562 [1]) of 2.38 µM, an inhibition at 10 µM (HCC 2998) of 162% and an Activity [2] of 104.1%. The pIC50 [3] was 6.11, the TGI (MDA-MB-468 [4]) was 4.34 µM and the inhibition [5] was 56.9%. It also gave a GI50 (PC-3 [6]) of 3.96 µM, an LC50 (lethal concentration 50%) (COLO 205 [7]) of 7.8 µM and a GI50 [8] of 3.51 µM. For the same compound, the TGI (SK-MEL-5 [9]) was 3.32 µM, the GI50 (NCI/ADR-RES [10]) was 2.19 µM and the GI50 [11] was 2.69 µM. It also gave an inhibition at 10 µM (LOX IMVI) of 192%, a GI50 (RXF 393 [12]) of 1.8 µM and a CC50 (HCT-15 [13]) of 29.1 µM. It also gave a TGI (HOP-92 [14]) of 7.68 µM, an inhibition (Homo sapiens) of 6.38% and an LC50 (PC-3 [15]) of 100 µM. It also gave a GI50 [16] of 2.44 µM, a CC50 (MDA-MB-468 [17]) of 9.82 µM and a GI50 [18] of 1.89 µM. The GI50 (SNB-75 [19]) was 2.52 µM, the TGI (SNB-75 [20]) was 19.2 µM and the GI50 [21] was 2.31 µM. The TGI (NCI/ADR-RES [22]) was 5.39 µM, the TGI (COLO 205 [23]) was 3.82 µM and the inhibition at 10 µM (COLO 205 [24]) was 145%. It also gave an inhibition [25] of 3.38%, an inhibition [26] of 90.4% and a GI50 [27] of 3.14 µM. The LC50 (NCI/ADR-RES [28]) was 86.9 µM, the LC50 (RXF 393 [29]) was 23 µM and the pIC50 [30] was 5.82. It also gave a CC50 (K562 [31]) of 100 µM, a CC50 (SNB-75 [32]) of 100 µM and a GI50 (SK-MEL-5 [33]) of 1.75 µM. The LC50 (HOP-92 [34]) was 71 µM, the LC50 (SK-MEL-5 [35]) was 6.3 µM and the inhibition [36] was 87.7%. It also gave a GI50 (HCT-15 [37]) of 2.4 µM, an inhibition [38] of 45.8% and a TGI (HCT-15 [39]) of 6.66 µM. The GI50 [40] was 3.74 µM, the Activity (L132) was 50% and the inhibition [41] was 7.7%. The GI50 (COLO 205 [42]) was 1.87 µM, the GI50 (MDA-MB-468 [43]) was 1.92 µM and the TGI (K562 [44]) was 5.85 µM. For the same compound, the TGI (PC-3 [45]) was 22.4 µM, the GI50 [46] was 4.71 µM and the TGI (RXF 393 [47]) was 4.87 µM. For the same compound, the GI50 (HOP-92 [48]) was 2.32 µM and the GI50 [49] was 2.93 µM.
